Compound activity as filed in PubChem BioAssay.
Most compounds without a hit are left out; they make up all but 6.5% or so of the library.
Calb biofilm kill = kills Candida albicans biofilms; C. albicans biofilm + clotrimazole, Alamar Blue; inhibition, % at 6 µM; actives 0.14% (n = 85,000); AID 834;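 active = inhibition above 20%; inactive = inhibition below 20%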;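 also: preformed 24 hr biofilms exposed to compound for 48 hr; 0% = biofilm without compound and 100% = blank killed by clotrimazole plus chlorhexidine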
PostGolgi yeast = growth inhibition of a yeast mutant, post-Golgi transport screen; actives 0.9% (n = 98,000); inhibition, % at 10 µM; AID 739; post-Golgi transport phenotypic cell assay;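 also: yeast cells grown in 1536-well plates; yeast grown about 18 h at 30C before absorbance read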
Pyk2 oligo antag = antagonists of human Pyk2 oligomerization | AID 1347419 | actives 0.83% (n = 99,000) | z-score (the deposit names both 25 µM and 10 µM) | Q293 cells, Pyk2 FERM NanoBiT luminescence; stronger effect = lower value;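 active = Z-score of -3 or lower, scaled per plate to the spread of control and sample wells; inactive = z-score above -3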;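 also: negative z-score means lost luminescence so less FERM oligomerization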
Target sequence (Q14289 whole entry, looked up): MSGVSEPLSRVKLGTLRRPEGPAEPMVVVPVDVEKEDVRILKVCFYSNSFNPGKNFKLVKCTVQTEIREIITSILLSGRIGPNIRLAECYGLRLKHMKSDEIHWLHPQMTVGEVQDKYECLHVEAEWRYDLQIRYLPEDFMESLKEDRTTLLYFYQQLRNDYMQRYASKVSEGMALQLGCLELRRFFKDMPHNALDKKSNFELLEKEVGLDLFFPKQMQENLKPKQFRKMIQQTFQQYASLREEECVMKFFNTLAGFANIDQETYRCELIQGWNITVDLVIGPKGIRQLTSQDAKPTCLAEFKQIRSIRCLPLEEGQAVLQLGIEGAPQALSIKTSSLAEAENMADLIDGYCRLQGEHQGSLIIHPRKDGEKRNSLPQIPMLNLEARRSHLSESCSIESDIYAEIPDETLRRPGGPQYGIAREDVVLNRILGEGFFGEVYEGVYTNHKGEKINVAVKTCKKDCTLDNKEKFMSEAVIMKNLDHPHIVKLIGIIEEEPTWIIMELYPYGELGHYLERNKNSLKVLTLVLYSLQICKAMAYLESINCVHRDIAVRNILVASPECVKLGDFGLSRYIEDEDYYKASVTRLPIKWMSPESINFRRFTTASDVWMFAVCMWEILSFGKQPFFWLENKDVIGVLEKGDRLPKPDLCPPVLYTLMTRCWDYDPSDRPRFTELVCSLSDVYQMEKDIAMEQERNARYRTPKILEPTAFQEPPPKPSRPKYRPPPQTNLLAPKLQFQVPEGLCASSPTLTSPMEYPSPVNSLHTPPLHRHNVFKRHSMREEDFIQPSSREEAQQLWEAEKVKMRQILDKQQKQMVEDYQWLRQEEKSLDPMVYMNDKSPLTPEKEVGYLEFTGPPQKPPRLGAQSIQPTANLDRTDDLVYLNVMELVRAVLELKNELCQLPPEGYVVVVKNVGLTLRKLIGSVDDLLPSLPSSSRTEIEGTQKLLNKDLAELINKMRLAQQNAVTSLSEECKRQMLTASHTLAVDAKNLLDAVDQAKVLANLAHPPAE
tolC growth inh = E. coli tolC mutant growth inhibition; E. coli BW25113 tolC mutant growth, OD615; growth inhibition, % at 10 µM (by protocol); actives 2.2% (n = 65,000);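 active = growth inhibition at or above a cutoff equal to the mean over every tested compound plus 3 SD, cut at about 60% in these data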;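 also: growth measured after 20 h incubation at 37 °C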
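Test system: tolC-deleted E. coli BW25113; medium: LB with kanamycin 50 µg/mL; compound: single-point testing at 10 µM; incubation: 20 h compound exposure of bacteria at 37 °C; signal: OD at 615 nm; evaluation: growth inhibition in percent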
E coli WT exp = growth inhibitors of E. coli BW25113 wild type; OD600 absorbance; growth inhibition, % at 100 µM; actives 0.15% (n = 98,000); AID 710;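 active = growth inhibition above about 50% at one test dose, limit read from the data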;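 also: growth measured after 20 h incubation at 37 °C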
PostGolgi ctrl = yeast control strain growth, post-Golgi counter-screen. inhibition, % at 10 µM. efflux-deficient yeast background strain, growth absorbance A615, 16 h. actives 5% (n = 98,000)
An asterisk follows results filed as active; · = no result shown. Rule as the data show it, unless noted: active = inhibition above about 30%; inactive = the rest.

SMILES | Calb biofilm kill | PostGolgi yeast | Pyk2 oligo antag | tolC growth inh | E coli WT exp | PostGolgi ctrl
O=C(c1ccco1)c1nnn(Cc2ccccc2)c1-c1ccccc1 | 10 | 12 | -1.7 | 37 | -13 | 10
COc1ccc(/C(C)=N/OCC(=O)Nc2nc3ccccc3s2)cc1 | · | · | -0.42 | · | · | ·
O=[N+]([O-])c1cc(C(F)(F)F)ccc1NCCNC(=S)Nc1ccc(Cl)cc1 | · | 82* | -1.2 | · | 3 | 91*
COc1cc(-c2cn(S(=O)(=O)c3cccc4nsnc34)nc2N)cc(OC)c1OC | -3 | 4 | 0.77 | · | -3 | 7
Cc1cc(S(=O)(=O)N2CCN(c3ccccc3C)CC2)ccc1F | 4 | -9 | -3.6* | 64* | -14 | 30*
O=C(N/N=C/c1ccco1)c1cc(-c2ccc3ccccc3c2)n[nH]1 | 0 | 13 | -0.25 | · | -22 | 43*
Cc1csc(C(=O)O)c1-n1cccc1 | · | -4 | -0.04 | · | -9 | 2
O=C(Nc1ccc(Cl)cn1)C1CCCN1S(=O)(=O)c1ccc(Cl)cc1 (stereo not drawn) | -3 | 20 | -0.11 | 2 | 5 | 19
CCC(CC)C(=O)Nc1ccc(Cl)c(Cl)c1 | 2 | 17 | -2.2 | · | 13 | 7
c1ccc(C2(CNc3ccccn3)CCCC2)cc1 | -5 | -1 | 0.17 | · | 12 | 10
COc1cc2c(C#N)c(N3CCN(c4ccccc4OC)CC3)nc(N)c2c(N)n1 | · | 17 | 1.1 | 19 | -1 | 36*
O=C(c1cc(-c2ccccc2O)on1)N1CCc2ccccc2C1 | 0 | -1 | · | 12 | 5 | 56*
Cc1cc(NC(=O)CSc2c(C)[nH]c3ccccc23)no1 | 2 | -17 | · | 2 | -3 | 30*
O=C(NC1(C(F)(F)F)NC(=O)N(Cc2ccccc2)C1=O)c1cccs1 (stereo not drawn) | 9 | · | -1.1 | · | · | ·
CON/C=C(\C=Nc1ccc(Cl)cc1)c1ncc(C(F)(F)F)cc1Cl | · | -4 | 1.3 | · | -7 | 8
COc1ccc(OC)c(Nc2nc(-c3cccs3)cs2)c1 | 7 | -1 | -1.1 | 61* | -17 | 13
CC(=O)C1=C(O)C(=O)N(CCNCCO)C1c1ccccc1 (stereo not drawn) | 3 | 5 | -0.08 | · | -8 | 5
CCOC(=O)c1sc2nc(CC(=O)OC)nc(N3CCN(c4ccccn4)CC3)c2c1C | 8 | 2 | -1.9 | 66* | -23 | 30*
COc1ccccc1NC(=O)N1CCCC(c2nc3c(nnn3Cc3ccc(C)cc3)c(=O)[nH]2)C1 (stereo not drawn) | 6 | -10 | -1 | 14 | 0 | 4
CC(NC(=O)c1cc2c(s1)CCCC2)C(C)(C)C (stereo not drawn) | -1 | -16 | -0.12 | · | 7 | 12
O=C1C(NS(=O)(=O)c2cccs2)=C(N2CCN(c3ccccc3)CC2)C(=O)c2ccccc21 | 6 | 17 | -0.2 | · | -4 | 57*
O=C(Nc1ccc(Cl)cn1)C1CCCN1S(=O)(=O)c1cccc2ccccc12 (stereo not drawn) | 2 | -3 | 0.41 | · | -17 | 50*
CSc1nc(-c2ccccc2)nc(N2CCN(C)CC2)c1C(C)=O | 7 | -23 | -0.29 | 0 | 11 | 5
Cn1ncc(Cl)c1C(=O)Nc1ccc(Cl)cn1 | 5 | · | 0.88 | · | · | ·
Cc1csc(SCC(=O)Nc2ncc(Cl)c(C)c2Cl)n1 | 0 | 5 | 0.53 | · | 9 | -3
SMILES | Calb biofilm kill | PostGolgi yeast | Pyk2 oligo antag | tolC growth inh | E coli WT exp | PostGolgi ctrl
O=C(Nc1nc2ccccc2s1)C1CC(=O)N(c2ccc(Cl)cc2)C1 (stereo not drawn) | 4 | 14 | -0.15 | · | -5 | 40*
CN1CCc2nc(SCC(=O)Nc3cccc(F)c3)c(C#N)c(-c3cccs3)c2C1 | · | -6 | -3.1* | · | -5 | 2
Cc1ccc(C)n1-n1cnc2sc3c(c2c1=O)CCCCC3 | 4 | 2 | -0.06 | · | 2 | 13
O=C(CSc1nc2ccccc2[nH]1)NCCCn1ccnc1 | -1 | 6 | 1.9 | -18 | 3 | 3
N#C/C(=C\c1ccc(Sc2nc3ccccc3[nH]2)o1)c1ccccc1 | 1 | -9 | -2.4 | · | -17 | 54*
CCC(C)NCc1ccc(C(=O)OC)o1 (stereo not drawn) | 7 | -2 | 0.96 | · | -4 | -5
CCN(CC)S(=O)(=O)c1cccc(C(=O)Nc2nc3cc4c(cc3s2)OCCO4)c1 | 7 | · | -3.5* | 46 | · | ·
